The results in this text go back to ChEMBL document CHEMBL2146414, “Lignan derivatives from Krameria lappacea roots inhibit acute inflammation in vivo and pro-inflammatory mediators in vitro” (J Nat Prod, 2011).

Activity calls are given as the source filed them. No cut-off for these calls is given here.

Assay [1] can be described thus: Inhibition of NFkappaB activity transfected in HEK293 cells pretreated for 1 hr before 6 hrs of LPS challenge by luciferase reporter gene assay. The note with it: Homo sapiens.
The subject of assay [2] is Mus musculus. Nature of the assay: Antiinflammatory activity in CD1 mouse ear dermatitis model assessed as inhibition of Croton oil-induced ear edema at 0.10 umol administered topically per cm'2 of ear measured after induction of dermatitis relative to untreated control. It counts as functional. The method in brief: (§1)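 Male CD-1 mice (28–32 g), anesthetized with ketamine 145 mg/kg i.p.; right ear (about 1 cm2) given 80 μg croton oil in 15 μL acetone, with test substance co-applied in acetone; left ear left untreated. Controls received irritant only. 6 mm punches taken from both ears; edema = weight difference treated minus untreated; % inhibition vs controls. ID50 by graphic interpolation of log dose–effect curves; ANOVA with Dunnett's test.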

In assay [3] the test system is Mus musculus. Description: Antiinflammatory activity in CD1 mouse ear dermatitis model assessed as inhibition of Croton oil-induced ear edema administered topically per cm'2 of ear measured after induction of dermatitis relative to untreated control. Format: functional.
The test system of assay [4] is Mus musculus. Description: Antiinflammatory activity in CD1 mouse ear dermatitis model assessed as inhibition of Croton oil-induced ear edema at 0.04 umol administered topically per cm'2 of ear measured 6 hrs after induction of dermatitis relative to untreated control. It counts as functional. The method in brief: as §1
The test system of assay [5] is Mus musculus. Description: Antiinflammatory activity in CD1 mouse ear dermatitis model assessed as inhibition of Croton oil-induced ear edema at 0.04 umol administered topically per cm'2 of ear measured 12 hrs after induction of dermatitis relative to untreated control. It counts as functional. The essentials:
as §1

Assay [6] has as its system Mus musculus. Description: Antiinflammatory activity in CD1 mouse ear dermatitis model assessed as reduction in AUC of Croton oil-induced ear edema response at 0.04 umol administered topically per cm'2 of ear measured 48 hrs after induction of dermatitis relative to untreated control. It counts as functional. The essentials:
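Croton oil dermatitis on the right ear of anesthetized male CD-1 mice, with compound co-applied topically in acetone. Ear punch weight difference (treated minus untreated ear) measured at several times up to 48 h.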

In assay [7] the test system is Mus musculus. Description: Antiinflammatory activity in CD1 mouse ear dermatitis model assessed as reduction in leukocyte infiltration-based myeloperoxidase activity at 0.04 umol administered topically per cm'2 of ear measured 3 to 48 hrs post dermatitis induction relative to untreated control. It counts as functional. The method in brief:
(§2)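 Same croton oil ear model in CD-1 mice. The ear punch is homogenized in 0.1 M acetate pH 4.2 with 0.1% HTAB and centrifuged 15000g for 5 min. Supernatant myeloperoxidase is assayed with 2.83 mM TMB plus 0.7 mM H2O2 for 5 min at 25 °C, stopped with acetic acid, A620, duplicates.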

The test system of assay [8] is Mus musculus. Nature of the assay: Antiinflammatory effect in CD1 mouse ear dermatitis model assessed as reduction in vascular changes at 0.04 umol administered topically per cm'2 of ear measured after 6 hrs post dermatitis induction relative to control. It counts as functional, organism-based. The method in brief: (§3)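 Male CD-1 mice (28–32 g) anesthetized with ketamine 145 mg/kg ip; right ear (about 1 cm2) given 80 μg croton oil in 15 μL acetone with test substance co-applied in acetone; controls irritant only; left ear untreated. Ears fixed in 10% formalin, paraffin-embedded, 10 μm sections stained hematoxylin-eosin or Giemsa, examined by light microscopy at set times after induction.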

For assay [9], the system named is Mus musculus. Description: Antiinflammatory effect in CD1 mouse ear dermatitis model assessed as reduction in cellular changes at 0.04 umol administered topically per cm'2 of ear measured after 6 hrs post dermatitis induction relative to control. Format: functional, organism-based. The method in brief: as §3
For assay [10], the system named is Mus musculus. Description: Antiinflammatory activity in CD1 mouse ear dermatitis model assessed as inhibition of Croton oil-induced ear edema at 0.01 umol administered topically per cm'2 of ear measured after induction of dermatitis relative to untreated control. Format: functional. The method in brief:
as §1

Assay [11] has as its system Mus musculus. Description: Antiinflammatory activity in CD1 mouse ear dermatitis model assessed as inhibition of Croton oil-induced ear edema at 0.03 umol administered topically per cm'2 of ear measured after induction of dermatitis relative to untreated control. It counts as functional. The essentials:
as §1

Assay [12] relates to Mus musculus. Nature of the assay: Antiinflammatory activity in CD1 mouse ear dermatitis model assessed as reduction in AUC of global leukocyte infiltration-based myeloperoxidase activity at 0.04 umol administered topically per cm'2 of ear measured 3 to 48 hrs post dermatitis induction relative to untreated control. Format: functional. The method in brief:
as §2

For assay [13], the system named is Radical scavenging activity. Nature of the assay: Antioxidant activity assessed as DPPH free radical scavenging activity after 30 mins by spectrophotometry. Format: functional. The note with it: read-out: IC50. (Loss of DPPH colour is used to gauge radical scavenging.)
The test system of assay [14] is Mus musculus. Description: Antiinflammatory activity in CD1 mouse ear dermatitis model assessed as inhibition of Croton oil-induced ear edema at 0.30 umol administered topically per cm'2 of ear measured after induction of dermatitis relative to untreated control. Format: functional. The essentials: as §1
The subject of assay [15] is Mus musculus. Nature of the assay: Antiinflammatory activity in CD1 mouse ear dermatitis model assessed as inhibition of Croton oil-induced ear edema at 1 umol administered topically per cm'2 of ear measured after induction of dermatitis relative to untreated control. It counts as functional. The essentials: as §1
The subject of assay [16] is Mus musculus. Nature of the assay: Antiinflammatory effect in CD1 mouse ear dermatitis model assessed as reduction in vascular changes at 0.4 umol administered topically per cm'2 of ear measured after 6 hrs post dermatitis induction relative to control. Format: functional, organism-based. The method in brief: as §3
Assay [17] has as its system Mus musculus. Description: Antiinflammatory effect in CD1 mouse ear dermatitis model assessed as reduction in cellular changes at 0.4 umol administered topically per cm'2 of ear measured after 6 hrs post dermatitis induction relative to control. Format: functional, organism-based. The method in brief: as §3
Assay [18] deals with Mus musculus. Description: Antiinflammatory effect in CD1 mouse ear dermatitis model assessed as preservance of mast cell degranulation at 0.4 umol administered topically per cm'2 of ear measured after 6 hrs post dermatitis induction relative to control. Format: functional, organism-based. The essentials: as §3
The subject of assay [19] is Mus musculus. Description: Antiinflammatory effect in CD1 mouse ear dermatitis model assessed as reduction in mast cell degranulation at 0.4 umol administered topically per cm'2 of ear measured after 6 hrs post dermatitis induction relative to control. It counts as functional, organism-based. The essentials: as §3
Assay [20] deals with Mus musculus. Description: Antiinflammatory effect in CD1 mouse ear dermatitis model assessed as reduction in leukocyte infiltration-based myeloperoxidase at 0.4 umol administered topically per cm'2 of ear measured after 6 hrs post dermatitis induction relative to control. Format: functional, organism-based. The essentials: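 CD-1 mice, croton oil 80 μg in acetone on right ear with topical test substance; ear punch (6 mm) homogenized in 0.1 M sodium acetate pH 4.2 with 0.1% HTAB, centrifuged 15000g 5 min; supernatant myeloperoxidase measured with TMB (2.83 mM) and 0.7 mM H2O2, 5 min at 25 °C, stopped with acetic acid, A620; duplicates; units = nM TMB oxidized/min.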

The subject of assay [21] is Mus musculus. Description: Antiinflammatory effect in CD1 mouse ear dermatitis model assessed as dermal swelling at 0.4 umol administered topically per cm'2 of ear after 9 hrs of post dermatitis induction relative to control. It counts as functional, organism-based. The method in brief:
as §3

Assay [22] has as its system Mus musculus. Description: Antiinflammatory activity in CD1 mouse ear dermatitis model assessed as inhibition of Croton oil-induced ear edema at 0.4 umol administered topically per cm'2 of ear measured 48 hrs after induction of dermatitis relative to untreated control.

`C=C1C(=O)O[C@@H]2[C@H]3O[C@]3(C)CC/C=C(\C)CC[C@@H]12`: the IC50 – broadly, the concentration that gives 50% inhibition – in assay [1] came to 1.4 µM.
Consider `C[C@]12CCC(=O)C=C1CC[C@@H]1[C@@H]2[C@@H](O)C[C@@]2(C)[C@H]1CC[C@]2(O)C(=O)CO` [HYDROCORTISONE], for which the “inhibition (INH)” value in assay [2] was 77%; in [4] it was 79%; in [5], 60%; in assay [6], 69%; in assay [7], 35%; in assay [10], 29%. Besides, the entries for the “inhibition (INH)” value in assay [11] and in assay [12] were 55% and 51%, respectively. The ID50 in assay [3] is recorded as 0.03 umol/cm2. For the same compound, the inhibition entry in assay [8] and in [9] was “Active” throughout.
Consider `O=C1O[C@H]([C@@H](O)CO)C(O)=C1O` [ASCORBIC ACID], for which, in assay [13], the half-inhibitory concentration (IC50) is 24.2 µM.
As for `COc1ccc2c(c1)c(CC(=O)O)c(C)n2C(=O)c1ccc(Cl)cc1` [INDOMETHACIN], the entries for the “inhibition (INH)” value in [2], in [14] and in [15] were 25%, 51% and 80%, respectively. In assay [3], the ID50 is reported as 0.29 umol/cm2. Also, the inhibition result in assay [16], in [17], in [18], in [19] and in [20] was “Active” each time. The inhibition result in assay [21] and in [22] was “inactive” throughout.
